# OXTR ag: human OXTR agonists, primary screen, fluorescence, CHO-OTR cells, Fluo-8 calcium. Oxytocin receptor (Homo sapiens), P30559. Fluo-8 calcium fluorescence; normalized: DMSO 0%, oxytocin 100%. activation, % at 3 µM. 320,000 compounds, 0.32% hits;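 active = activation above the mean of all tested compounds plus 3 SD, cutoff set per screening run, cut at about 20% in these data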;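 note: peak over basal fluorescence ratio from a 100 s FLIPR kinetic read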
# V1R ag counter: agonists of human V1a receptor, primary screen, counter-screen for OXTR agonist project, fluorescence, CHO-V1R cells | Vasopressin V1a receptor (Homo sapiens), P37288 | activation, % at 3 µM | AID 2797, 2010 | Fluo-8 calcium fluorescence, agonist mode; 0% DMSO, 100% 3 nM vasopressin | 320,000 compounds, 0.25% hits;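 active = activation above the mean activation of all tested compounds plus 3 SD, per screening run, cut at about 20% in these data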;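 note: signal is peak over basal fluorescence ratio across a 100 second FLIPR read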
# TRPML3 ag: human TRPML3 channel agonists, primary screen, cell-based, HEK293 TRPML3-YFP, Fluo-8 calcium fluorescence, 3 µM | 100% = the carbachol control signal | activation, % at 3 µM | 220,000 compounds, 0.29% hits | Mucolipin-3 (Homo sapiens), Q8TDD5;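 active = activation above its plate's cutoff, the mean activation of the plate's test wells plus 3 SD, cut at about 12% in these data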;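 note: 0% = DMSO only wells and 100% = carbachol wells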
# Target sequence (Q8TDD5 whole entry, looked up): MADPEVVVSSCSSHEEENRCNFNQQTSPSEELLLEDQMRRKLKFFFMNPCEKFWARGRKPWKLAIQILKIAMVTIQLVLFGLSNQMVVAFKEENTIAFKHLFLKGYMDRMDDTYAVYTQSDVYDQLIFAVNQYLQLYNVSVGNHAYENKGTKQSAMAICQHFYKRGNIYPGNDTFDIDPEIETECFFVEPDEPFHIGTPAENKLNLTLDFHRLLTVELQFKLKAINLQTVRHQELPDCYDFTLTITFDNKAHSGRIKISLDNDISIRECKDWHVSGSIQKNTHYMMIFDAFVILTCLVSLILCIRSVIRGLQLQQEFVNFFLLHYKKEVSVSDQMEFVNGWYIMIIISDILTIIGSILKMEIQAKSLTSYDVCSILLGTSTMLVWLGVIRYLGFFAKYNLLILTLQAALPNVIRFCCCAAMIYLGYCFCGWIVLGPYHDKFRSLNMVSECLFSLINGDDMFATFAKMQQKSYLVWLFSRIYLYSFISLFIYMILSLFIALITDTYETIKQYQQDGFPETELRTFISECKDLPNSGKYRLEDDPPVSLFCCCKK
#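 Test system: TRPML3-YFP stable HEK293 cells. Doses: single point at 3 µM. Incubation: dye loading 1 h 37 °C then 30 min ambient, 125 s read. Signal: Fluo-8 calcium dye fluorescence, ex 470-495, em 515-575 nm. Measure: percent activation from peak-to-basal fluorescence ratio, scaled between DMSO and carbachol.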
# OXTR potentiator: human OXTR potentiators, primary screen, fluorescence, CHO-OTR cells, Fluo-8 calcium. Oxytocin receptor (Homo sapiens), P30559. Fluo-8 calcium fluorescence, potentiator mode; 0% = oxytocin EC15, 100% = EC100. activation, % at 3 µM. 320,000 compounds, 0.061% hits;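 active = activation above that plate's cutoff, the mean activation of tested compounds plus 3 SD, cut at about 6.6% in these data, passing the limit was not always enough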;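 note: 100% uses oxytocin at 75 nM as the full agonist control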
#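 Material: CHO-OTR cells, human receptor; compound dosing: single dose, 3.0 µM nominal final compound concentration; schedule: 6 min compound pre-incubation at room temperature, 100 s kinetic read; measured by: kinetic Fluo-8 calcium fluorescence; read-out basis: % activation vs EC15 and EC100 oxytocin; controls: EC15 oxytocin alone as 0%, 75 nM oxytocin as 100%; replicates: singlicate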
# zfTRPN1 agonist: zebrafish TRPN1 channel agonists, primary screen, cell-based, HEK293, calcium fluorescence. transient receptor potential cation channel N1 (TRPN1/NompC), Danio rerio. HEK293 zebrafish TRPN1-YFP, Fluo-8 calcium fluorescence; 100% = response to 87 µM carbachol. activation, % at 3 µM. 220,000 compounds, 0.18% hits. AID 1424, 2008;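 active = activation above its plate's cutoff, the mean activation of test wells on that plate plus 3 SD, cut at about 19% in these data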;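 note: 0% = DMSO alone and 100% = 87 µM carbachol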
#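 System: zebrafish TRPN1-YFP in HEK293 cells / Dosing: 3 µM single point / Timing: dye loading 1 h at 37 °C, then 30 min room temperature / Signal: Fluo-8 calcium fluorescence, excitation 470-495 nm, emission 515-575 nm / Read-out basis: percent activation from peak over basal fluorescence ratio, control-normalized / Control set: high carbachol 87 µM, low DMSO alone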
# Active calls of the source: *; . = no result given. Shown are actives, neighbours in structure and some others; about 0.59% of the full set was active somewhere.
SMILES,OXTR ag,V1R ag counter,TRPML3 ag,OXTR potentiator,zfTRPN1 agonist
N#CC(C#N)=C(Nc1ccc(F)cc1)SCc1cccc(F)c1,11,11,21*,-8,25*
Cc1cc(O)ccc1C1(c2ccc(O)cc2C)OC(=O)c2ccccc21,7,6,-1,-8,1
CCOc1cccc(-c2c(C(=O)N/N=C(\C)c3cccs3)nnn2-c2nonc2N)c1,36*,36*,.,-11,.
COc1cccc(NC(=S)NC(=O)Cc2ccc(Cl)cc2)c1,25*,31*,.,-19,.
CC(C)NS(=O)(=O)c1ccc(NC(=O)C(C)Oc2ccc(C(=O)c3ccccc3)cc2)cc1 (centres undefined),54*,66*,21*,-18,50*
COc1ccccc1-c1cc(C2CC2)nc(N)c1C#N,-2,0,-2,-5,-3
O=C(N/N=C\c1c(O)ccc2ccccc12)c1cncc(Br)c1,152*,155*,.,-17,.
O=[N+]([O-])c1ccc(Sc2cccc[n+]2[O-])c2nonc12,.,.,14*,.,35*
COc1ccc(CNC(=O)Cn2c(=O)n(CC(=O)N3CCCCC3)c(=O)c3sccc32)cc1,1,1,.,-2,.
N#C/C(=C/c1ccc(N2CCOCC2)o1)c1nc2ccccc2[nH]1,40*,21*,1,-12,2
O=C(O)CN1C(=O)C(=O)N(Cc2ccc(Cl)cc2Cl)C1=O,0,0,.,-8,.
COc1ccc(-c2csc(N(CCCN(C)C)C(=O)c3ccccc3C)n2)cc1,8,4,.,-2,.
Cc1ccc(Nc2cc(C)nc3nc(C)nn23)cc1,-2,-1,0,12*,-1
c1ccc(Nc2nc(NCC3CCCO3)c3ccccc3n2)cc1 (centres undefined),1,2,2,-5,3
CCOC(=O)CN1C(=O)/C(=C/c2c(F)cccc2Cl)Oc2ccccc21,0,0,.,-9,.
O=C(NC(NC(=S)Nc1ccc(Cl)cc1)C(Cl)(Cl)Cl)c1ccco1 (centres undefined),7,11,0,-13,0
COc1ccccc1NC(=S)NC(=O)Cc1ccc(Cl)cc1,22*,33*,.,-20,.
O=C(Nc1ccc(Cl)cc1)c1ccc(S(=O)(=O)N2CCOCC2)cc1,7,8,.,-12,.
CCC(C(=O)N1CCN(S(=O)(=O)c2ccc(F)cc2)CC1)c1ccccc1 (centres undefined),1,3,.,-5,.
CCCN1C(=O)/C(=C/c2c(N3CCNC(=O)C3CC(=O)OC)nc3c(C)cccn3c2=O)SC1=S (centres undefined),.,.,10,.,31*
O=C(Nc1cccc([N+](=O)[O-])c1)Nc1cccs1,17,10,13*,-38,20*
COc1ccc(C(=O)Nc2ccccc2C(=O)NCCN2CCOCC2)cc1OC,1,2,.,-5,.
O=C(NC1CCC(O)CC1)C1CCN(S(=O)(=O)c2c(Cl)cccc2Cl)CC1 (centres undefined),0,1,.,-8,.
CSc1ccc(Cn2nnc(C(=O)NCc3ccccc3)c2N)cc1,36*,36*,11,-26,19
CN(C)C(=O)C1Cc2ccccc2CN1S(=O)(=O)c1cccs1 (centres undefined),0,1,0,3,-1
SMILES,OXTR ag,V1R ag counter,TRPML3 ag,OXTR potentiator,zfTRPN1 agonist
CCC1(c2ccc(F)cc2)NC(=O)N(CC(=O)N2CCc3ccccc32)C1=O (centres undefined),29*,27*,.,-15,.
CCN(CC)c1ccc(/C=C/C(=O)C2C(=O)C=C(C)OC2=O)cc1 (centres undefined),158*,141*,16*,-29,35*
Cc1cc(Cl)ccc1OC(C)C(=O)Nc1ccccc1N1CCOCC1 (centres undefined),-2,0,177*,-11,46*
Cc1cc(Br)ccc1NC(=O)CN(C)C(=O)c1ccc2ccccc2n1,0,1,.,-2,.
Oc1c(C=Nc2cccc3cccnc23)sc2ccccc12,48*,65*,9,-25,12
Cc1cnc(NC(=O)CSc2ncc(-c3ccccc3)n2Cc2ccco2)s1,26*,30*,10,-34,17
Cc1ccc(C2=NS(=O)(=O)N(C)C(C(=O)NCc3cccs3)=C2)cc1,2,3,.,-4,.
COC(=O)C(Cc1c[nH]c2ccccc12)NC(=O)C(C)C (centres undefined),1,0,0,-2,-2
O=[N+]([O-])c1ccc(N=Nc2c(Cl)cc(O)cc2Cl)cc1,18,13,16*,-9,20*
CCN1/C(=C/C=C/c2oc3ccc4ccccc4c3[n+]2CC)Oc2ccc3ccccc3c21,39*,45*,31*,-6,73*
OCCNCc1c(OCc2ccc(Cl)cc2)ccc2ccccc12,30*,30*,.,-20,.
C#CCOCCOCCOCCNc1nc(N2CCOCC2)nc(N2CCN(C(=O)[C@H](CO)n3cc([C@@H](N)C(C)C)nn3)CC2)n1,2,1,.,0,.
Cc1ccc(NC(=O)/C(C#N)=N/Nc2ccc(C(=O)O)cc2)c(C)c1,-1,1,0,7,2
CC(C)N(CCNC(=O)c1nn(Cc2ccccc2)c(=O)c2ccccc12)C(C)C,-1,-1,.,-5,.
O=C1CSC(=S)N1/N=C/c1cc(Br)c(O)c(Br)c1,158*,140*,.,-16,.
CN(C)/C=N/NC(=O)c1ccc(Cl)cc1,0,1,46*,-1,34*
NC(=O)c1c(NC(=O)c2ccncc2)sc2c1CCCC2,-1,0,0,-6,1
Fc1ccc(-c2cc(C(F)(F)C(F)F)[nH]n2)cc1,39*,32*,10,-21,13
COc1cc(CNC2CCCC2)cc(Cl)c1OCc1ccc(F)cc1,13,11,1,-11,1

# Bioassay records (PubChem)
